Test [1] deals with HaCaT. Description: Activation of AMPK/SIRT1 in human HaCaT cells assessed as nitric oxide production at 10 uM incubated for 1 hr in presence of compound C by DAF-2D staining-based fluorescence assay. The test is classed as cell-based. The procedure, abridged: (§1)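 HaCaT cells in DMEM with 10% FBS. DHP (10 µM) given for 1 h alone or together with 10 µM AMPK inhibitor compound C or 10 µM SIRT1 inhibitor EX-527. Intracellular NO read by flow cytometry after loading with 5 µM DAF-2D in medium (ex 485/em 538 nm). Expressed as % DAF-positive cells versus DMSO.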

The test system of test [2] is HaCaT. Description: Activation of AMPK/SIRT1 in human HaCaT cells assessed as nitric oxide production at 10 uM incubated for 1 hr in presence of EX-527 by DAF-2D staining-based fluorescence assay. In kind it is cell-based. A digest of the protocol:
as §1

Another test deals with A549. Description: Antiproliferative activity against human A549 cells assessed as cell viability after 72 hrs by MTT assay. The test is classed as functional, cell-based. The following applies: A549, 72 h. A digest of the protocol:
(§2)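 Cells grown in RPMI with 10% fetal calf serum and penicillin, seeded in sextuplicate at 3 × 10^3 cells/well. After 24 h, cells were exposed 72 h to 5–200 µM. Viability was measured by MTT and expressed as treated/untreated × 100. IC50 was calculated from three independent experiments, reported as mean ± SD.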
A general note: Formazan colour is commonly taken as a measure of viable cells.

For a further test, the system named is A2780. Description: Antiproliferative activity against human A2780 cells assessed as cell viability after 72 hrs by MTT assay. The test is classed as functional, cell-based. The following applies: A2780, 72 h. The procedure, abridged: as §2
For test [3], the system named is HaCaT. Description: Activation of AMPK/SIRT1 in human HaCaT cells assessed as nitric oxide production at 1 uM incubated for 1 hr by DAF-2D staining-based fluorescence assay. In kind it is cell-based. A digest of the protocol: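 HaCaT keratinocytes grown in DMEM with 10% FBS and antibiotics. Cells treated 1 h (single-point 1 µM; dose-response at 5, 25, 50 µM). 5 µM DAF-2D added to complete medium. Cells then washed in PBS, trypsinized and analysed by flow cytometry for DAF fluorescence (ex 485/em 538 nm). Read-out is % DAF-positive cells relative to DMSO control.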

The target of test [4] is T1, NAD-dependent protein deacetylase sirtuin-1 (Homo sapiens) (UniProt Q96EB6).
T1 sequence (whole entry): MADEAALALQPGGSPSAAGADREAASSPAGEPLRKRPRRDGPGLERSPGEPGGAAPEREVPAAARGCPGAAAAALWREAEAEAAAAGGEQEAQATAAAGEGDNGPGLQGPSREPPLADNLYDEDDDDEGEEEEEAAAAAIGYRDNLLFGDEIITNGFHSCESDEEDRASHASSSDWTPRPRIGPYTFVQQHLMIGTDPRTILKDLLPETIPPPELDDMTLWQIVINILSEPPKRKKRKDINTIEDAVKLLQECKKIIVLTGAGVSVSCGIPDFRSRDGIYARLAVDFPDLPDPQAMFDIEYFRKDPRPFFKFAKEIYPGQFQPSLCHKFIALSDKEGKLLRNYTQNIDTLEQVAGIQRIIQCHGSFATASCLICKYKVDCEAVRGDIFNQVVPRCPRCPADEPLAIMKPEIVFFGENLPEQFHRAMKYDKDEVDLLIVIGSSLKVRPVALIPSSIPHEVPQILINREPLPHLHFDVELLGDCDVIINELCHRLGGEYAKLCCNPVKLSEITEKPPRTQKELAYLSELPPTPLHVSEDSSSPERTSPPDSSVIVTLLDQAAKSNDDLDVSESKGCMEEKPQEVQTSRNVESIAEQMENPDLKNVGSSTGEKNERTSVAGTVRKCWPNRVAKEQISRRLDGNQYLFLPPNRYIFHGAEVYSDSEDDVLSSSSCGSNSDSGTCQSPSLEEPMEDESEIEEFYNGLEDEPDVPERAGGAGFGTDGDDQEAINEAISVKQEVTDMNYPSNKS
Description: Activation of full-length GST-tagged recombinant human SIRT1 assessed as enzyme activity obtained without subtraction of intrinsic fluorescence using p53-based untagged peptide as substrate at 50 uM after 30 mins by SIRTainty assay.

The next test deals with Caov-3 cell line. Description: Antiproliferative activity against human Caov3 cells assessed as cell viability after 72 hrs by MTT assay. The test is classed as functional, cell-based. The following applies: Caov-3, 72 h. The procedure, abridged: as §2
For a further test, the system named is LoVo. Description: Antiproliferative activity against human LoVo cells assessed as cell viability after 72 hrs by MTT assay. In kind it is functional, cell-based. A digest of the protocol:
as §2

For another test, the system named is SK-OV-3. Description: Antiproliferative activity against human SKOV3 cells assessed as cell viability after 72 hrs by MTT assay. In kind it is functional, cell-based. The following applies: SK-OV-3, 72 h. A digest of the protocol:
as §2

Another test deals with NCI-H1299. Description: Antiproliferative activity against human NCI-H1299 cells assessed as cell viability after 72 hrs by MTT assay. The test is classed as functional, cell-based. Particulars: NCI-H1299, 72 h. A digest of the protocol:
as §2

In test [5] the target is T1, NAD-dependent protein deacetylase sirtuin-1 (Homo sapiens). Description: Activation of full-length GST-tagged recombinant human SIRT1 assessed as enzyme activity obtained with subtraction of intrinsic fluorescence using p53-based untagged peptide as substrate at 50 uM after 30 mins by SIRTainty assay.
Test [6] has the same target. Description: Activation of SIRT1 in human M14 cells assessed as deacetylation of acetyl-H4K16 after 48 hrs by Western blotting method. The test is classed as cell-based. A digest of the protocol:
(§3)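 M14 melanoma and H1299 lung cancer cells treated 48 h at 5, 10 and 20 µM. Total protein extracts immunoblotted for acetyl-H4K16, with β-actin as loading control. Detection by HRP secondary antibodies and enhanced chemiluminescence. Bands quantified by densitometry.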
A general note: In western blotting, separated proteins are transferred to a membrane and probed.

A short description of test [7]: Antiproliferative activity against human SAN cells assessed as cell viability after 72 hrs by MTT assay. The test is classed as functional, cell-based. A digest of the protocol: as §2
The subject of another test is HT-29. Description: Antiproliferative activity against human HT-29 cells assessed as cell viability after 72 hrs by MTT assay. In kind it is functional, cell-based. The following applies: HT-29, 72 h. A digest of the protocol: as §2
In the next test the test system is M14. Description: Antiproliferative activity against human M14 cells assessed as cell viability after 72 hrs by MTT assay. Particulars: M14, 72 h. In kind it is functional, cell-based. A digest of the protocol: as §2
The target of test [8] is T1, NAD-dependent protein deacetylase sirtuin-1 (Homo sapiens). Description: Activation of SIRT1 in human NCI-H1299 cells assessed as deacetylation of acetyl-H4K16 after 48 hrs by Western blotting method. In kind it is cell-based. A digest of the protocol:
as §3

A further test concerns HEY. Description: Antiproliferative activity against human HEY cells assessed as cell viability after 72 hrs by MTT assay. In kind it is functional, cell-based. The procedure, abridged:
as §2

Test [9] concerns the target T1, NAD-dependent protein deacetylase sirtuin-1 (Homo sapiens). Particulars: HaCaT, 1 uM.
Test [10] concerns HaCaT. Description: Activation of AMPK/SIRT1 in human HaCaT cells assessed as nitric oxide production up to 50 uM incubated for 1 hr by DAF-2D staining-based fluorescence assay. In kind it is cell-based. The procedure, abridged: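 HaCaT keratinocytes in DMEM with 10% FBS; treated 1 h (dose-response at 5, 25, 50 µM; screen at 1 µM), DMSO solvent control. 5 µM DAF-2D added to the medium; cells washed, trypsinized and analysed by flow cytometry. Read-out is % DAF-positive cells relative to DMSO.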

The nature of test [11]: Antagonist activity at calcium channel in guinea pig smooth muscle assessed as inhibition of calcium-induced contraction in K+-depolarized aortic strips. Particulars: Cavia porcellus.

The results in this text go back to ChEMBL document CHEMBL4428023, “1,4-Dihydropyridines Active on the SIRT1/AMPK Pathway Ameliorate Skin Repair and Mitochondrial Function and Exhibit Inhibition of Proliferation in Cancer Cells” (J Med Chem, 2016).

pIC50: −log10 of the molar value. The source made the active and inactive calls. The rule behind the calls is not given here.

By pIC50 is commonly meant the negative decadic logarithm of the IC50, by convention in mol/L. For the molecule `CCOC(=O)C1=CN(Cc2ccccc2)C=C(C(=O)OCC)C1c1ccc(CN2CCN(C)CC2)cc1`, the outcome in the test with HaCaT [1] and in the test with HaCaT [2] was inactive. The negative-log IC50 (pIC50) is 4.70 in the test with A549; 5.00 with A2780; 4.62 in the test on Caov-3 cell line; 4.82 with LoVo; 4.46 with SK-OV-3; 4.62 in the test on NCI-H1299. Moreover, the pIC50 was 4.80 in [7], 4.96 in the test with HT-29, 5.10 in the test with M14 and 4.82 in the test with HEY. Further, in the test on HaCaT [3], the outcome was Active. For the same molecule, the Activity was 152% in test [4], 68% in [5], “Dose-dependent effect” in test [6] and “Dose-dependent effect” in test [8].

As for `CC(NC(=O)c1ccccc1/N=C/c1c(O)ccc2ccccc12)c1ccccc1` (stereo not given), in test [9], the inhibition entry is “Active”.

On to `COC(=O)C1=C(C)NC(C)=C(C(=O)OC)C1c1ccccc1[N+](=O)[O-]` [NIFEDIPINE], for which, in the test with HaCaT [10], the result was inactive. Moreover, in test [11], the pIC50 was 8.05.
